Laboratory results reported in ChEMBL document CHEMBL5226368, “1H NMR-Based Biochemometric Analysis of Morus alba Extracts toward a Multipotent Herbal Anti-Infective” (J Nat Prod, 2023).
Converted amounts (≈) assume the structure as drawn. The source made the active and inactive calls. The calls are words filed in the database; no cut-off is given here.

Experiments:
[1] = test system: A549; assay: Cytotoxicity against human A549 cells assessed as reduction in cell viability incubated for 72 hrs by WST-8 assay; type: toxicity, cell-based; conditions: a549, 72 h
Summary of the method: (§1)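 Confluent monolayers in serum-free medium with 0.2 μg/mL trypsin were exposed to six half-log concentrations (maximum 100 μM) for 72 h at 37 °C. WST-8 was added for 2 h and OD read at 450 vs 620 nm (NADH activity). After PBS washes, crystal violet staining was used for viability. At least three assays were run.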

[2] = test system: Calu-3; assay: Cytotoxicity against human Calu-3 cells assessed as reduction in cell viability incubated for 72 hrs by WST-8 assay; type: toxicity, cell-based; conditions: calu-3, 72 h; summary of the method: as §1
[3] = test system: Streptococcus pneumoniae; assay: Antibacterial activity against Streptococcus pneumoniae DSM20566 assessed as inhibition of bacterial growth incubated for 24 hrs by broth microdilution assay; type: functional
Summary of the method: (§2)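 S. pneumoniae was tested by broth microdilution in Todd Hewitt broth with yeast extract. Double-concentrated half-log dilutions (duplicates) were combined 1:1 by volume with inoculum at 2×10^5 CFU/mL, then held 24 h at 37 °C under 5% CO2. MIC was the lowest concentration without visible growth, averaged over three assays. Ampicillin and rifampicin served as references.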

[4] = test system: Streptococcus pneumoniae; assay: Antibacterial activity against Streptococcus pneumoniae D39 assessed as inhibition of bacterial growth incubated for 24 hrs by broth microdilution assay; type: functional; summary of the method: as §2
[5] = test system: Staphylococcus aureus; assay: Antibacterial activity against Staphylococcus aureus ATCC43000 assessed as inhibition of bacterial growth incubated for 24 hrs by broth microdilution assay; type: functional
Summary of the method: (§3)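 Broth microdilution on S. aureus in brain-heart-infusion broth. Double-concentrated half-log dilutions (duplicates) mixed with an equal volume of bacterial suspension at 2×10^5 CFU/mL. Incubated 24 h at 37 °C, 5% CO2. MIC read as the lowest concentration with no visible growth. Reported as mean MIC of three assays. Ampicillin and rifampicin served as references.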

[6] = test system: Staphylococcus aureus; assay: Antibacterial activity against Staphylococcus aureus ATCC25923 assessed as inhibition of bacterial growth incubated for 24 hrs by broth microdilution assay; type: functional; summary of the method: as §3
[7] = test system: Influenza A virus; assay: Antiviral activity against Influenza A virus; type: functional, organism-based

Structure (SMILES) | Activity [1] | Activity [2] | MIC [3] | MIC [4] | MIC [5] | MIC [6] | Activity [7]
CC(C)=CCCC1=C[C@H](c2c(O)cc3c(c2O)C(=O)C[C@@H](c2ccc(O)cc2O)O3)[C@@H](C(=O)c2ccc(O)cc2O)[C@H](c2ccc(O)cc2O)C1 | Non-Toxic | Non-Toxic | 3.16 µM (≈ 2.2 µg/mL) | 3.16 µM (≈ 2.2 µg/mL) | 10 µM (≈ 6.95 µg/mL) | 10 µM (≈ 6.95 µg/mL) | –
CO[C@H]1/C=C/O[C@@]2(C)Oc3c(C)c(O)c4c(O)c(c(/C=N/N5CCN(C)CC5)c(O)c4c3C2=O)NC(=O)/C(C)=C\C=C\[C@H](C)[C@H](O)[C@@H](C)[C@@H](O)[C@@H](C)[C@H](OC(C)=O)[C@@H]1C [RIFAMPIN] | – | – | 0.02 µM (≈ 0.0165 µg/mL) | – | 15.4 µM (≈ 12.7 µg/mL) | 1 µM (≈ 0.823 µg/mL) | –
CC(C)=CC[C@]12Oc3cc(O)c([C@H]4C=C(C)C[C@H](c5ccc(O)cc5O)[C@H]4C(=O)c4ccc(O)cc4O)c(O)c3C(=O)[C@@]1(O)Oc1cc(O)ccc12 [SANGGENON C] | Non-Toxic | Non-Toxic | 2.08 µM (≈ 1.47 µg/mL) | 1.72 µM (≈ 1.22 µg/mL) | 3.16 µM (≈ 2.24 µg/mL) | 3.16 µM (≈ 2.24 µg/mL) | –
CC1(C)S[C@@H]2[C@H](NC(=O)[C@H](N)c3ccccc3)C(=O)N2[C@H]1C(=O)O [AMPICILLIN] | – | – | – | 0.02 µM (≈ 0.00699 µg/mL) | – | – | –
CC(C)=CCC12Oc3cc(O)c(C4C=C(C)CC(c5ccc(O)cc5O)C4C(=O)c4ccc(O)cc4O)c(O)c3C(=O)C1(O)Oc1cc(O)ccc12 (stereo not drawn) | Non-Toxic | Non-Toxic | 3.16 µM (≈ 2.24 µg/mL) | 3.16 µM (≈ 2.24 µg/mL) | 10 µM (≈ 7.09 µg/mL) | 10 µM (≈ 7.09 µg/mL) | inactive
